From ChEMBL document CHEMBL4041505, “Synthesis, SAR and pharmacological characterization of novel anthraquinone cation compounds as potential anticancer agents” (Eur J Med Chem, 2017)

Tests used:
HepG2 = test: Cytotoxicity against human HepG2 cells measured after 24 hrs by MTT assay; type: functional, cell-based; conditions: HepG2, 24 h
Procedure, shortened: (§1)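 Cells were kept in RPMI 1640 with 10% FBS, penicillin and streptomycin at 37°C in 5% CO2. Seeding was given for A375 only, at 1×10^4/well. After 24 h, cells were exposed to compounds for 24 h; compounds were dissolved in DMSO and diluted in medium containing 0.1% DMSO. Cells were washed, given 5 mg/mL MTT for 4 h, and formazan was dissolved in DMSO and read at 492 nm. Three independent experiments were run in triplicate, with IC50 taken from viability curves.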

[1] = Cytotoxicity against HELF cells measured after 24 hrs by MTT assay; type: cell-based; conditions: Homo sapiens; procedure, shortened: as §1
BGC-823 = test: Cytotoxicity against human BGC823 cells measured after 24 hrs by MTT assay; type: functional, cell-based; conditions: BGC-823, 24 h; procedure, shortened: as §1
A-375 [2] = test: Cytotoxicity against human A375 cells measured after 24 hrs by MTT assay; type: functional, cell-based; conditions: A-375, 24 h; procedure, shortened: as §1
HeLa [3] = test: Induction of apoptosis in human HeLa cells assessed as live cells at 1 uM measured after 24 hrs by Annexin V-FITC/propidium iodide staining based flow cytometry (reference value: 99.9 %); type: functional
A-375 [4] = test: Induction of apoptosis in human A375 cells assessed as chromatin condensation measured after 24 hrs by DAPI staining based fluorescence microscopic analysis; type: functional, cell-based
Procedure, shortened: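 A375 cells were treated with 1, 2 or 4 μM for 24 h, washed, and fixed in cold methanol:acetic acid (3:1) for 10 min. They were stained with 1 μg/mL DAPI at 37°C for 5 min and imaged by fluorescence microscopy at 364 nm, 400×, for nuclear morphology.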

HeLa [5] = test: Induction of apoptosis in human HeLa cells assessed as late apoptotic cells at 1 uM measured after 24 hrs by Annexin V-FITC/propidium iodide staining based flow cytometry (reference value: 0.058 %); type: functional
HeLa [6] = test: Induction of apoptosis in human HeLa cells assessed as early apoptotic cells at 1 uM measured after 24 hrs by Annexin V-FITC/propidium iodide staining based flow cytometry (reference value: 0.078 %); type: functional
HeLa [7] = test: Induction of apoptosis in human HeLa cells assessed as necrotic cells at 1 uM measured after 24 hrs by Annexin V-FITC/propidium iodide staining based flow cytometry relative to control; type: functional
A-375 [8] = test: Induction of apoptosis in human A375 cells assessed as increase in caspase-3 expression measured after 24 hrs by Western blot analysis; type: functional, cell-based
Procedure, shortened: (§2)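 A375 cells were treated for 24 h at 5 or 10 μM. Lysates were clarified at 12,000 g for 5 min at 4°C and protein measured by BCA. Equal protein was run on 10% SDS-PAGE and transferred to PVDF. Primary antibodies (1:1000) were applied overnight at 4°C, then secondary (1:5000) for 2 h at 37°C. Detection was by chemiluminescence with densitometry, GAPDH as internal reference.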

A-375 [9] = test: Induction of apoptosis in human A375 cells assessed as increase in P53 expression measured after 24 hrs by Western blot analysis; type: functional, cell-based; procedure, shortened: as §2
A-375 [10] = test: Induction of apoptosis in human A375 cells assessed as increase in intracellular ROS production at 1 uM measured after 24 hrs by DCF-DA fluorescence dye based flow cytometry relative to control; type: functional
Procedure, shortened: (§3)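 A375 cells were exposed to treatments for 24 h and washed with PBS. They were loaded with 20 µM DCF-DA in serum-free DMEM at 37°C for 30 min, washed with ice-cold PBS and harvested. Mean DCF fluorescence was measured by flow cytometry as the ROS level; n=3, mean±SD, relative to untreated cells.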

A-375 [11] = test: Induction of apoptosis in human A375 cells assessed as increase in intracellular ROS production at 2 uM measured after 24 hrs by DCF-DA fluorescence dye based flow cytometry relative to control; type: functional; procedure, shortened: as §3
A-375 [12] = test: Induction of apoptosis in human A375 cells assessed as increase in intracellular ROS production measured after 24 hrs by DCF-DA fluorescence dye based flow cytometry; type: functional, cell-based; procedure, shortened: as §3
A-375 [13] = test: Induction of apoptosis in human A375 cells assessed as loss of mitochondrial membrane potential measured after 30 mins by DiOC6 dye based flow cytometry; type: functional, cell-based
Procedure, shortened: (§4)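 A375 cells were treated at 0, 1, 2 or 4 μM, then loaded with 50 nM DiOC6 in serum-free DMEM at 37°C for 30 min. Cells were washed twice with ice-cold PBS, harvested and analysed by flow cytometry. ΔΨm is expressed as percent change versus untreated cells, as mean±SD of three determinations.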

A-375 [14] = test: Induction of apoptosis in human A375 cells assessed as decrease in mitochondrial membrane potential at 1 uM measured after 30 mins by DiOC6 dye based flow cytometry relative to control; type: functional; set-up: scale not given: the % may be the effect or the level left; procedure, shortened: as §4
A-375 [15] = test: Induction of apoptosis in human A375 cells assessed as decrease in mitochondrial membrane potential at 4 uM measured after 30 mins by DiOC6 dye based flow cytometry relative to control; type: functional; set-up: scale not given: the % may be the effect or the level left; procedure, shortened: as §4
[16] = Drug uptake in mitochondria of human A375 cells at 2 uM measured after 24 hrs by Mito-Tracker Green staining based laser confocal microscopic analysis; type: ADME
Procedure, shortened: (§5)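 A375 cells were plated at 10^5 cells/mL for 24 h to about 70% confluence. They were exposed to 2 μM at 37°C for 24 h, washed, then stained with 100 nM Mito-Tracker Green (488 nm) for 30 min. After PBS washes, compound fluorescence (568 nm) and the mitochondrial stain were imaged by laser confocal microscopy.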

[17] = Drug uptake in nucleus of human A375 cells at 2 uM measured after 24 hrs by Mito-Tracker Green staining based laser confocal microscopic analysis; type: ADME; procedure, shortened: as §5
HeLa [18] = test: Reduction in mitochondrial membrane potential in mitochondria isolated from human HeLa cells measured after 2 hrs by DiOC6 dye based HSFCM analysis; type: functional, cell-based
Procedure, shortened: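 Mitochondria isolated from HeLa cells were treated at 0, 1, 10, 50 or 100 µM for 2 h at 37°C and washed with MT buffer. They were stained with 500 nM DiOC6 for 15 min at 37°C, washed twice and resuspended in MT buffer. Analysis was on a laboratory-built high-sensitivity flow cytometer, recording median and mean green fluorescence against drug concentration.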

Row | Compound | IC50 (HepG2) | IC50 [1] | IC50 (BGC-823) | IC50 (A-375 [2]) | other results
1 | CCCCCCCCC[N+](C)(CCCCCCCCC)Cc1cc(O)c2c(c1)C(=O)c1cc(OC)cc(O)c1C2=O | 7.39 µM | 9.83 µM | 3.93 µM | 2.63 µM | 
2 | CCCCCCCCCC[N+](C)(CCCCCCCCC)Cc1cc(O)c2c(c1)C(=O)c1cc(OC)cc(O)c1C2=O (stereo not given) | 3.97 µM | 9.56 µM | 3.85 µM | 2.2 µM | 
3 | CCCCCCCCCC[N+](C)(CCCCCCCCCC)Cc1ccc2c(c1)C(=O)c1ccccc1C2=O | 1.57 µM | 5.84 µM |  |  | 
4 | CCCCCCCC[N+](CCCCCCCC)(CCCCCCCC)Cc1cc(OC)c2c(c1)C(=O)c1cc(OC)cc(OC)c1C2=O | 5.45 µM | 4.5 µM | 5 µM | 3.46 µM | 
5 | COCCOCC[N+](CCOCCOC)(CCOCCOC)Cc1cc(OC)c2c(c1)C(=O)c1cc(OC)cc(OC)c1C2=O | > 100 µM | > 100 µM | > 100 µM | > 100 µM | 
6 | CCCCCCCCC[N+](C)(C)Cc1cc(O)c2c(c1)C(=O)c1cc(OC)cc(O)c1C2=O | 10.4 µM | 21.6 µM | 9.76 µM | 9.87 µM | 
7 | CC(=O)O[C@H]1C(=O)[C@@]2(C)[C@H]([C@H](OC(=O)c3ccccc3)[C@]3(O)C[C@H](OC(=O)[C@H](O)[C@@H](NC(=O)c4ccccc4)c4ccccc4)C(C)=C1C3(C)C)[C@]1(OC(C)=O)CO[C@@H]1C[C@@H]2O [PACLITAXEL] |  |  |  | 11.3 µM | 
8 | CCCCCCCC[N+](C)(CCCCCCCC)Cc1ccc2c(c1)C(=O)c1ccccc1C2=O | 2.08 µM | 8.46 µM |  |  | 
9 | CCCCCCCCC[N+](C)(CCCCCCCC)Cc1cc(O)c2c(c1)C(=O)c1cc(OC)cc(O)c1C2=O.[Br-] (stereo not given) | 4.12 µM | 9.65 µM | 2.79 µM | 1.39 µM | Activity (HeLa [3]): 3.73%; Activity (A-375 [4]): Dose-dependent effect; Activity (HeLa [5]): 60.8%; Activity (HeLa [6]): 0.444%; Activity (HeLa [7]): 35%; Activity (A-375 [8]): Dose-dependent effect; Activity (A-375 [9]): Dose-dependent effect; fold change (FC) (A-375 [10]): 2.7; fold change (FC) (A-375 [11]): 5.8; Activity (A-375 [12]): Dose-dependent effect; Activity (A-375 [13]): Dose-dependent effect; Activity (A-375 [14]): 25%; Activity (A-375 [15]): 38%; Drug uptake [16]: Active; Drug uptake [17]: Not Active; Activity (HeLa [18]): Dose-dependent effect
10 | CCCCCCCCC[N+](C)(CCOCCOCCO)Cc1cc(OC)c2c(c1)C(=O)c1cc(OC)cc(OC)c1C2=O (stereo not given) | 37.7 µM | 40.4 µM | 32.7 µM | 28.9 µM | 
11 | Cc1cc(O)c2c(c1)C(=O)c1cc(O)cc(O)c1C2=O [EMODIN] | > 50 µM | 46.3 µM | > 50 µM | 44.9 µM | 
12 | CCCCCCCC[N+](C)(CCCCCCCC)Cc1cc(O)c2c(c1)Cc1cc(O)cc(O)c1C2=O | > 100 µM | > 100 µM |  |  | 
